Reference: publication PMC9292889 (Clinical Pharmacology in Drug Development, 2020)
“Also recorded” adds a separate entry of the source. Marks after values point to notes of the source that are not given here.

Assays:
[1] = Single-dose plasma pharmacokinetics; type: in vivo, human; conditions: for Ratio of dose‐normalized geometric means AUC0‐∞ (90%CI) / Ratio of dose‐normalized geometric means Cmax (90%CI) / half-life: day 1; for half-life / Cmax / Tmax: human, plasma; for half-life: oral, across the 2‐ to 10‐mg dose range; for Cmax / Tmax: po; for Tmax: day 1, median (range); for CL/F: day 1, arithmetic mean (SD)
How it was run: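 Fasted healthy Chinese adults took a single oral dose of test compound (2, 4 or 10 mg) with 200 mL water on day 1. Plasma was sampled at 0.5–48 h by LC-MS/MS (K2EDTA plasma, liquid-liquid extraction, validated 0.200–200.00 ng/mL). Noncompartmental Cmax, tmax, AUC0‑∞ and CL/F were derived. A power model gave ratios of dose-normalized geometric means against 2 mg, with 90% CI.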

[2] = Multiple-dose plasma pharmacokinetics; type: in vivo, human; conditions: for CL/F / RA (accumulation ratio): day 10, arithmetic mean (SD), N = 8; for Ratio of dose‐normalized geometric means AUCτ,ss (90%CI) / Ratio of dose‐normalized geometric means Cmax,ss (90%CI): multiple dose, day 10
How it was run: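 Oral test compound (2, 4, 10 mg) was given once daily on days 4–10 after an overnight fast of at least 10 h. Plasma was sampled predose on days 4–10 to judge steady state, and at 0.5–48 h after the day-10 dose. LC-MS/MS after liquid-liquid extraction from K2EDTA plasma, validated 0.200–200.00 ng/mL. Noncompartmental AUCτ,ss, Cmax,ss, tmax, t½, CL/F and accumulation ratio were derived.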

Safety and tolerability = type: in vivo, human; conditions: for Number of subjects (%) with ≥1 AE, all causalities: single and multiple doses
How it was run: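 Fasted healthy Chinese adults received oral test compound (2, 4, 10 mg) or placebo, single dose on day 1 then once daily on days 4–10, blinded and randomized. TEAEs were defined as onset or worsening after dosing and coded by MedDRA term. They were tabulated by treatment, relationship to drug, day of onset and severity. Single 12-lead ECGs, supine/standing blood pressure and pulse rate, and laboratory tests were also recorded.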

[3] = Clinical laboratory tests; type: in vivo, human; conditions: for maximum mean decrease in ANC: day 10, 8 hours after dosing; for maximum mean decrease from baseline in ANC: day 1, 8 hours after dosing
How it was run: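 Randomized, subject- and investigator-blinded study in healthy Chinese adults (screening ANC ≥2000 cells/μL). Oral dose of 2, 4 or 10 mg test compound or placebo, given after an overnight fast of at least 10 h with 200 mL water, meals 3 h later. Single dose on day 1, then once daily on days 4–10. Clinical laboratory tests were run throughout, and ANC/ALC change was taken from baseline.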

[4] = cited from earlier work
cytochrome P450 3A4 = conditions: oxidative metabolism mediated by cytochrome P450 3A4; cited from earlier work
[5] = system: organic anion transporter 3; conditions: in vitro; cited from earlier work
[6] = system: multidrug and toxin extrusion protein 2‐K; conditions: in vitro; cited from earlier work
P‐glycoprotein = conditions: in vitro; cited from earlier work
[7] = system: breast cancer resistance protein; conditions: in vitro; cited from earlier work
[8] = patients weighing <40 kg; cited from earlier work

CCS(=O)(=O)N1CC(CC#N)(n2cc(-c3ncnc4[nH]ccc34)cn2)C1 [Baricitinib]
Ratio of dose‐normalized geometric means AUC0‐∞ (90%CI) ([1]; 4 mg vs 2 mg, single dose): 1.05 (1.00‐1.11) | Ratio of dose‐normalized geometric means Cmax (90%CI) ([1]; 4 mg vs 2 mg, single dose): 1.09 (0.97‐1.22) | Ratio of dose‐normalized geometric means AUC0‐∞ (90%CI) ([1]; 10 mg vs 2 mg, single dose): 1.13 (1.01‐1.26) | Ratio of dose‐normalized geometric means Cmax (90%CI) ([1]; 10 mg vs 2 mg, single dose): 1.22 (0.94‐1.58) | half-life ([1]; mean t1/2, single dose): 354 to 444 min | half-life ([1]; t1/2, individual values, single dose): 270 to 708 min | Cmax ([1]; 2 mg): 24.6 ng/mL | Tmax ([1]; 2 mg, single oral 2 mg, N = 8): 1 h | Cmax ([1]; 4 mg): 51.3 ng/mL | Tmax ([1]; 4 mg, single oral 4 mg, N = 9): 1 h | Cmax ([1]; 10 mg): 152 ng/mL | Tmax ([1]; 10 mg, single oral 10 mg, N = 8): 0.75 h | CL/F ([1]; single oral 2 mg, N = 8): 14.5 (1.76) L/h | CL/F ([1]; single oral 4 mg, N = 8): 15.0 (2.48) ^a L/h | CL/F ([1]; single oral 10 mg, N = 8): 12.9 (1.24) L/h | CL/F ([2]; 2 mg once daily): 13.9 (1.66) L/h | RA (accumulation ratio) ([2]; 2 mg once daily): 1.11 (0.11) | CL/F ([2]; 4 mg once daily): 15.3 (2.64) L/h | RA (accumulation ratio) ([2]; 4 mg once daily): 1.06 (0.20) | Ratio of dose‐normalized geometric means AUCτ,ss (90%CI) ([2]; 4 mg vs 2 mg): 1.03 (0.97‐1.09) | Ratio of dose‐normalized geometric means Cmax,ss (90%CI) ([2]; 4 mg vs 2 mg): 0.99 (0.91‐1.08) | CL/F ([2]; 10 mg once daily): 13.1 (1.95) L/h | RA (accumulation ratio) ([2]; 10 mg once daily): 1.05 (0.07) | Ratio of dose‐normalized geometric means AUCτ,ss (90%CI) ([2]; 10 mg vs 2 mg): 1.07 (0.94‐1.23) | Ratio of dose‐normalized geometric means Cmax,ss (90%CI) ([2]; 10 mg vs 2 mg): 0.99 (0.81‐1.20) | AUC ([2]; human, plasma, oral, 2 mg): 146 ng·h/mL | Cmax ([2]; human, plasma, oral, 2 mg): 28.6 ng/mL | Tmax ([2]; human, plasma, oral, 2 mg): 30 min | half-life ([2]; human, plasma, oral, 2 mg): 341 min | AUC ([2]; human, plasma, oral, 4 mg): 268 ng·h/mL | Cmax ([2]; human, plasma, oral, 4 mg): 49.6 ng/mL | half-life ([2]; human, plasma, oral, 4 mg): 453 min | AUC ([2]; human, plasma, oral, 10 mg): 778 ng·h/mL | Cmax ([2]; human, plasma, oral, 10 mg): 138 ng/mL | half-life ([2]; human, plasma, oral, 10 mg): 443 min | Attainment of steady‐state plasma concentrations ([2]; once‐daily dosing days 4 through 10, predose samples): after the second day of once‐daily dosing; also recorded: after the second once‐daily dose | ALT increased, drug related (number of TEAEs [number of subjects with TEAEs]) (Safety and tolerability; 2 mg (N = 8)): 0 | ANC decreased, drug related (number of TEAEs [number of subjects with TEAEs]) (Safety and tolerability; 2 mg (N = 8)): 0 | AST increased, drug related (number of TEAEs [number of subjects with TEAEs]) (Safety and tolerability; 2 mg (N = 8)): 0 | Bilirubin increased, drug related (number of TEAEs [number of subjects with TEAEs]) (Safety and tolerability; 2 mg (N = 8)): 0 | ECG abnormal, drug related (number of TEAEs [number of subjects with TEAEs]) (Safety and tolerability; 2 mg (N = 8)): 0 | Hypotension, drug related (number of TEAEs [number of subjects with TEAEs]) (Safety and tolerability; 2 mg (N = 8)): 0 | Orthostatic hypotension, drug related (number of TEAEs [number of subjects with TEAEs]) (Safety and tolerability; 2 mg (N = 8)): 0 | Overall drug related TEAEs (number of TEAEs [number of subjects with TEAEs]) (Safety and tolerability; 2 mg (N = 8)): 0 (0) | Total number of TEAEs (all severities were “mild”), n, all causalities (Safety and tolerability; 2 mg (N = 8)): 2 | Number of subjects (%) with ≥1 AE, all causalities (Safety and tolerability; 2 mg (N = 8)): 1 (12.5) | ALT increased, drug related (number of TEAEs [number of subjects with TEAEs]) (Safety and tolerability; 4 mg (N = 9)): 1 (1) | ANC decreased, drug related (number of TEAEs [number of subjects with TEAEs]) (Safety and tolerability; 4 mg (N = 9)): 1 (1) | AST increased, drug related (number of TEAEs [number of subjects with TEAEs]) (Safety and tolerability; 4 mg (N = 9)): 1 (1) | Bilirubin increased, drug related (number of TEAEs [number of subjects with TEAEs]) (Safety and tolerability; 4 mg (N = 9)): 0 | ECG abnormal, drug related (number of TEAEs [number of subjects with TEAEs]) (Safety and tolerability; 4 mg (N = 9)): 0 | Hypotension, drug related (number of TEAEs [number of subjects with TEAEs]) (Safety and tolerability; 4 mg (N = 9)): 0 | Orthostatic hypotension, drug related (number of TEAEs [number of subjects with TEAEs]) (Safety and tolerability; 4 mg (N = 9)): 0 | Overall drug related TEAEs (number of TEAEs [number of subjects with TEAEs]) (Safety and tolerability; 4 mg (N = 9)): 3 (2) | Total number of TEAEs (all severities were “mild”), n, all causalities (Safety and tolerability; 4 mg (N = 9)): 3 | Number of subjects (%) with ≥1 AE, all causalities (Safety and tolerability; 4 mg (N = 9)): 2 (22.2) | ALT increased, drug related (number of TEAEs [number of subjects with TEAEs]) (Safety and tolerability; 10 mg (N = 8)): 2 (2) | ANC decreased, drug related (number of TEAEs [number of subjects with TEAEs]) (Safety and tolerability; 10 mg (N = 8)): 0 | AST increased, drug related (number of TEAEs [number of subjects with TEAEs]) (Safety and tolerability; 10 mg (N = 8)): 1 (1) | Bilirubin increased, drug related (number of TEAEs [number of subjects with TEAEs]) (Safety and tolerability; 10 mg (N = 8)): 1 (1) | ECG abnormal, drug related (number of TEAEs [number of subjects with TEAEs]) (Safety and tolerability; 10 mg (N = 8)): 0 | Hypotension, drug related (number of TEAEs [number of subjects with TEAEs]) (Safety and tolerability; 10 mg (N = 8)): 0 | Orthostatic hypotension, drug related (number of TEAEs [number of subjects with TEAEs]) (Safety and tolerability; 10 mg (N = 8)): 1 (1) | Overall drug related TEAEs (number of TEAEs [number of subjects with TEAEs]) (Safety and tolerability; 10 mg (N = 8)): 5 (4) | Total number of TEAEs (all severities were “mild”), n, all causalities (Safety and tolerability; 10 mg (N = 8)): 6 | Number of subjects (%) with ≥1 AE, all causalities (Safety and tolerability; 10 mg (N = 8)): 4 (50.0) | Severity of TEAEs (Safety and tolerability; all TEAEs reported during the study): mild | Serious adverse events (SAEs) (Safety and tolerability; during the study): no SAEs reported | 12‐lead ECG changes (Safety and tolerability; following administration of baricitinib 2 to 10 mg): no clinically significant dose‐dependent ECG changes | Tolerability (Safety and tolerability; single and multiple oral once‐daily doses up to 10 mg): generally well tolerated | time for ANC and ALC values to return to baseline postdose ([3]; days 1 and 10): ≤ 24 h | maximum mean decrease in ANC ([3]; multiple dose 2 mg): 0.096 GI/L | maximum mean decrease in ANC ([3]; multiple dose 4 mg): 0.706 GI/L | maximum mean decrease in ANC ([3]; multiple dose 10 mg): 1.443 GI/L | time of increase in ALC after dosing ([3]; single and multiple doses): 16 h | time of maximum decrease in ANC after dosing ([3]; single and multiple doses): 8 h | maximum mean decrease from baseline in ANC ([3]; single dose 2 mg): 0.616 GI/L | maximum mean decrease from baseline in ANC ([3]; single dose 4 mg): 0.808 GI/L | maximum mean decrease from baseline in ANC ([3]; single dose 10 mg): 1.706 GI/L | excreted in the urine in an unchanged form [4]: ~75% | mean renal clearance [4]: ~12 L/h^2 | oral‐dose clearance [4]: 17 L/h | mean terminal‐phase t1/2 ([4]; healthy White subjects, noncompartmental PK method): approximately 8 hours | geometric mean terminal‐phase disposition half‐life (t1/2) ([4]; healthy White volunteers): about 8 hours | dose identified as undergoing biotransformation (cytochrome P450 3A4): < 10% | transporter substrate [5]: substrate | transporter substrate [6]: substrate | transporter substrate (P‐glycoprotein): substrate | transporter substrate [7]: substrate | t1/2 compared with adult populations [8]: substantially shorter
